The text below walks through data of ChEMBL document CHEMBL1126988, “Quinolone antibacterials containing the new 7-[3-(1-aminoethyl)-1- pyrrolidinyl] side chain: the effects of the 1-aminoethyl moiety and its stereochemical configurations on potency and in vivo efficacy” (J Med Chem, 1993).

≈ marks a conversion by molar mass, not a printed value.

What all share (assay type): functional
In assay [1] the test system is Providencia rettgeri. In words: Minimum inhibitory concentration was evaluated in vitro against Providencia rettgeri M1771. In a few lines:
(§1)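 Standard microtitration broth assay against a panel of 10 Gram-positive and Gram-negative organisms. MIC read in µg/mL and averaged over multiple experiments.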

In assay [2] the test system is Escherichia coli. The assay can be described thus: Antibacterial activity against Escherichia coli Vogel after oral administration in mouse. The note with it: Escherichia coli, po; read-out: PD50.
Assay [3] relates to Enterococcus faecalis. The assay can be described thus: Minimum inhibitory concentration was evaluated in vitro against Enterococcus faecalis MGH-2. In a few lines:
as §1

In assay [4] the test system is Pseudomonas aeruginosa. In words: Minimum inhibitory concentration was evaluated in vitro against Pseudomonas aeruginosa UI-18. In a few lines:
as §1

The subject of assay [5] is Enterobacter cloacae. In words: Minimum inhibitory concentration in vitro against Enterobacter cloacae MA 2646.
For assay [6], the system named is Streptococcus pyogenes. In words: Antibacterial activity measured as mouse protection against Streptococcus pyogenes C 203 after subcutaneous administration. The note with it: for ED50: Streptococcus pyogenes, C 203, sc, read-out: PD50.
In assay [7] the test system is Streptococcus pyogenes. In words: Compounds were evaluated in vivo for antibacterial activity for mouse protection against Streptococcus pyogenes C 203 after oral administration. The note with it: for ED50: Streptococcus pyogenes, C 203, po, read-out: PD50.
Assay [8] has as its system Escherichia coli. The assay can be described thus: Antibacterial activity in vitro against Escherichia coli Vogel. The method, boiled down: as §1
In assay [9] the test system is Streptococcus pyogenes. In words: Minimum inhibitory concentration was evaluated in vitro against Streptococcus pyogenes C 203. In a few lines:
as §1

The subject of assay [10] is Staphylococcus aureus. In words: Minimum inhibitory concentration was evaluated in vitro against Staphylococcus aureus H 228. The method, boiled down: as §1
The subject of assay [11] is Streptococcus pneumoniae. In words: Minimum inhibitory concentration was evaluated in vitro against Streptococcus pneumoniae SV-1. The method, boiled down: as §1
Assay [12] concerns Klebsiella pneumoniae. In words: Minimum inhibitory concentration was evaluated in vitro against Klebsiella pneumoniae MGH2. The method, boiled down:
as §1

In assay [13] the test system is Staphylococcus aureus. In words: Minimum inhibitory concentration was evaluated in vitro against Staphylococcus aureus UC 76. In a few lines:
as §1

The test system of assay [14] is Escherichia coli. In words: Antibacterial activity against Escherichia coli Vogel after subcutaneous administration in mouse. The note with it: Escherichia coli, sc; read-out: PD50.
The mark [15] stands for this setting: Providencia rettgeri, read-out: MIC.
Where [16] appears, read: Enterococcus faecalis, read-out: MIC.
[17] abbreviates: Pseudomonas aeruginosa, read-out: MIC.
[18] abbreviates: Enterobacter cloacae, read-out: MIC.
[19] abbreviates: Escherichia coli, read-out: MIC.
The mark [20] stands for this setting: Streptococcus pyogenes, read-out: MIC.
[21] abbreviates: Staphylococcus aureus, read-out: MIC.
Setting [22] is: Klebsiella pneumoniae, read-out: MIC.
[23] abbreviates: Streptococcus pneumoniae, read-out: MIC.

Consider `NC1CCN(c2c(F)cc3c(=O)c(C(=O)O)cn(C4CC4)c3c2F)C1` (centres undefined), for which the MIC (usually the smallest concentration in the dilution series that meets the test's criterion for growth inhibition) in assay [1] (setting [15]) was determined as 0.05 µg/mL (≈ 0.143 µM); in [3] (setting [16]), 0.05 µg/mL (≈ 0.143 µM); in assay [4] (setting [17]), 0.1 µg/mL (≈ 0.286 µM); in assay [5] (setting [18]), 0.025 µg/mL (≈ 0.0716 µM). The ED50 in assay [2] is 1 mg/kg; in assay [6] it was 2 mg/kg; in [7] it was 8 mg/kg.
For `CN[C@H](C)[C@H]1CCN(c2cc3c(cc2F)c(=O)c(C(=O)O)cn3C2CC2)C1`, the MIC in [1] (setting [15]) was determined as 0.8 µg/mL (≈ 2.14 µM); in assay [8] (setting [19]), 0.2 µg/mL (≈ 0.536 µM); in assay [9] (setting [20]), 0.1 µg/mL (≈ 0.268 µM); in [10] (setting [21]) it was 0.4 µg/mL (≈ 1.07 µM); in [11], 0.2 µg/mL (≈ 0.536 µM); in [3] (setting [16]), 0.2 µg/mL (≈ 0.536 µM). For the same molecule, the MIC in assay [12] (setting [22]) turned out to be 0.4 µg/mL (≈ 1.07 µM); in [13] (setting [21]) it was 0.05 µg/mL (≈ 0.134 µM); in [4] (setting [17]) it was 3.1 µg/mL (≈ 8.3 µM); in assay [5] (setting [18]), 0.2 µg/mL (≈ 0.536 µM). Besides, the PD50 in [6] was 7 mg/kg; in assay [7], 82 mg/kg.
Regarding `O=C(O)c1cn(C2CC2)c2cc(N3CCNCC3)c(F)cc2c1=O` [CIPROFLOXACIN], the minimal inhibitory concentration (MIC) in [10] (setting [21]) was found to be 3.1 µg/mL (≈ 9.36 µM); in [11] (setting [23]) it was 1.6 µg/mL (≈ 4.83 µM); in [12] (setting [22]), 0.05 µg/mL (≈ 0.151 µM). Besides, the ED50 in assay [2] turned out to be 1 mg/kg; in assay [14], 0.3 mg/kg.
For `CN[C@H](C)[C@@H]1CCN(c2cc3c(cc2F)c(=O)c(C(=O)O)cn3C2CC2)C1`, the MIC came out at 0.8 µg/mL (≈ 2.14 µM) in [1] (setting [15]); 0.1 µg/mL (≈ 0.268 µM) in [8] (setting [19]); 0.05 µg/mL (≈ 0.134 µM) in assay [9] (setting [20]); 0.2 µg/mL (≈ 0.536 µM) in assay [10] (setting [21]); 0.05 µg/mL (≈ 0.134 µM) in [11] (setting [23]); 0.2 µg/mL (≈ 0.536 µM) in assay [3] (setting [16]). The minimum inhibitory concentration (MIC) in [12] (setting [22]) is 0.4 µg/mL (≈ 1.07 µM); in [13] (setting [21]), 0.05 µg/mL (≈ 0.134 µM); in assay [4] (setting [17]), 1.6 µg/mL (≈ 4.28 µM); in assay [5] (setting [18]), 0.2 µg/mL (≈ 0.536 µM). The ED50 in assay [6] came to 3 mg/kg; in assay [7] it was 36 mg/kg.
`NCC1CCN(c2nc3c(cc2F)c(=O)c(C(=O)O)cn3-c2ccc(F)cc2F)C1` (centres undefined): the MIC worked out at 0.2 µg/mL (≈ 0.478 µM) in [1] (setting [15]); 0.05 µg/mL (≈ 0.12 µM) in [8] (setting [19]); 0.025 µg/mL (≈ 0.0598 µM) in [9] (setting [20]); 0.05 µg/mL (≈ 0.12 µM) in assay [10] (setting [21]); 0.025 µg/mL (≈ 0.0598 µM) in assay [11] (setting [23]); 0.025 µg/mL (≈ 0.0598 µM) in assay [3] (setting [16]). The MIC amounted to 0.1 µg/mL (≈ 0.239 µM) in assay [12] (setting [22]), 0.013 µg/mL (≈ 0.0311 µM) in assay [13] (setting [21]), 0.4 µg/mL (≈ 0.956 µM) in assay [4] (setting [17]) and 0.05 µg/mL (≈ 0.12 µM) in assay [5] (setting [18]). Moreover, the ED50 turned out to be 1 mg/kg in [6] and 10 mg/kg in assay [7].
With `CCNCC1CCN(c2c(F)cc3c(=O)c(C(=O)O)cn(C4CC4)c3c2C(F)(F)F)C1` (centres undefined), the ED50 was determined as 5 mg/kg in assay [2], 2 mg/kg in [14], 1 mg/kg in assay [6] and 2 mg/kg in [7]. Moreover, the MIC in assay [13] (setting [21]) was 0.025 µg/mL (≈ 0.0566 µM).
Regarding `CN[C@@H](C)[C@@H]1CCN(c2nc3c(cc2F)c(=O)c(C(=O)O)cn3C2CC2)C1`, the minimum inhibitory concentration (MIC) is 0.8 µg/mL (≈ 2.14 µM) in assay [1]; 0.1 µg/mL (≈ 0.267 µM) in assay [8]; 0.1 µg/mL (≈ 0.267 µM) in assay [9]; 0.2 µg/mL (≈ 0.534 µM) in assay [10]; 0.1 µg/mL (≈ 0.267 µM) in [11]; 0.2 µg/mL (≈ 0.534 µM) in assay [3]. For the same molecule, the MIC worked out at 0.2 µg/mL (≈ 0.534 µM) in [12], 0.05 µg/mL (≈ 0.134 µM) in [13], 1.6 µg/mL (≈ 4.27 µM) in [4] and 0.1 µg/mL (≈ 0.267 µM) in assay [5]. Also, the results for the PD50 in assay [6] and in assay [7] were 5 mg/kg and 11 mg/kg, respectively.
Regarding `CCNCC1CCN(c2c(F)cc3c(=O)c(C(=O)O)cn(C4CC4)c3c2OC)C1` (centres undefined), the MIC in assay [1] (setting [15]) worked out at 0.4 µg/mL (≈ 0.991 µM); in assay [8] (setting [19]), 0.1 µg/mL (≈ 0.248 µM); in assay [9] (setting [20]), 0.013 µg/mL (≈ 0.0322 µM); in assay [10] (setting [21]) it was 0.025 µg/mL (≈ 0.062 µM); in [11] (setting [23]), 0.013 µg/mL (≈ 0.0322 µM); in assay [3] (setting [16]), 0.05 µg/mL (≈ 0.124 µM). Moreover, the MIC was 0.2 µg/mL (≈ 0.496 µM) in [12] (setting [22]), 0.006 µg/mL (≈ 0.0149 µM) in [13] (setting [21]), 1.6 µg/mL (≈ 3.97 µM) in [4] (setting [17]) and 0.1 µg/mL (≈ 0.248 µM) in assay [5] (setting [18]). Further, the figures for the ED50 in assay [6] and in assay [7] were 0.4 mg/kg and 4 mg/kg, respectively.
For the molecule `CCNC(C)C1CCN(c2cc3c(c(N)c2F)c(=O)c(C(=O)O)cn3C2CC2)C1` (racemic), the MIC in [1] (setting [15]) was determined as 0.8 µg/mL (≈ 1.99 µM); in assay [8] (setting [19]), 0.1 µg/mL (≈ 0.248 µM); in [9] (setting [20]), 0.013 µg/mL (≈ 0.0323 µM); in assay [10] (setting [21]), 0.05 µg/mL (≈ 0.124 µM); in assay [11] (setting [23]) it was 0.013 µg/mL (≈ 0.0323 µM); in assay [3] (setting [16]), 0.05 µg/mL (≈ 0.124 µM). The minimal inhibitory concentration (MIC) in assay [12] (setting [22]) is 0.2 µg/mL (≈ 0.497 µM); in assay [13] (setting [21]) it was 0.025 µg/mL (≈ 0.0621 µM); in assay [4] (setting [17]), 1.6 µg/mL (≈ 3.98 µM); in assay [5] (setting [18]), 0.1 µg/mL (≈ 0.248 µM). In addition, the ED50 in [6] was determined as 1 mg/kg. In [7], this molecule came in with a PD50 of 5 mg/kg.
